Experimental findings from ChEMBL document CHEMBL4513216, “Probing the Open Global Health Chemical Diversity Library for Multistage-Active Starting Points for Next-Generation Antimalarials” (ACS Infect Dis, 2020) are described below.

Each structure is given as a SMILES string.

The series in a line: Toxicity liver stage against HepG2, at 10uM. Also noted: test concentration 10 uM, cell line HepG2-A16-CD81EGFP. The series is classed as cell-based. The following applies: human, HepG2-A16-CD81EGFP cells; read-out: INHIBITION
Put shortly: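 Uninfected HepG2-A16-CD81EGFP cells, 3 × 10^3 per well, 1536-well, plated on prespotted compound at 10 μM final, parasite-free screening media added to match infected plates; puromycin 10 μM positive, DMSO 0.5% negative; run in parallel with 48 h PbLuc assay at 37 °C, 5% CO2; viability by CellTiter-Glo luminescence, normalized to controls.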
Turning to `CCn1c(=O)n(CC)c2cc(S(N)(=O)=O)ccc21`, the cytotoxicity at 10 µM was -7.72%.

With `CCc1nc2c(c(C)c(C)n2Cc2cccnc2)c(N)c1C`, the cytotoxicity at 10 µM turned out to be 6.7%.

As to `CCS(=O)(=O)c1cccc(C(=O)Nc2cccc3c2C(=O)N(C)C3=O)c1`, the cytotoxicity at 10 µM is -139%.

For the compound `COC(CNC(=O)c1cn(C)nn1)c1ccc(C)s1` (stereo unspecified), the cytotoxicity at 10 µM was -8.11%.

With `CN(C)C(=O)N1CCC2(C1)CN(c1cccnc1)C(=O)CN2C` (stereo unspecified), the cytotoxicity at 10 µM amounted to 6.96%.

In the case of `CN(C)CCO[C@@H]1CC[C@H]2[C@H]1OCCN2C(=O)c1ccncc1`, the cytotoxicity at 10 µM was determined as 5%.

`O=C(O)c1cc(C2CC2)nc2c(Cl)cnn12`: the cytotoxicity at 10 µM was 8.63%.

For the compound `CNC(=O)c1cn[nH]c1C1CCN(Cc2ccccc2OC)C1` (stereo unspecified), the cytotoxicity at 10 µM stood at 7.16%.

`Cc1cc(N)nc(C2(C)CCCN2C(=O)Cc2ccc(F)cc2)n1` (stereo unspecified): the cytotoxicity at 10 µM was -27.5%.

With `CCCNC(=O)C1(CC2CC(c3ccccc3OC)=NO2)CCOCC1` (stereo unspecified), the cytotoxicity at 10 µM was determined as 21.8%.

`CCC(=O)N1CCC(Cc2ccccc2-c2ccccc2F)(C(N)=O)C1` (stereo unspecified): the cytotoxicity at 10 µM is -10.8%.

As to `CC(=O)N1CCCC(c2ccc(Br)cn2)C1` (stereo unspecified), the cytotoxicity at 10 µM is -24.1%.

Take `Cc1cc(C)nc(Nc2cncc(C3CCCN(S(C)(=O)=O)C3)n2)n1` (stereo unspecified): the cytotoxicity at 10 µM was -16.1%.

For `CCc1cccc2cc(CNCCCN3CCOCC3)c(=O)[nH]c12`, the cytotoxicity at 10 µM was -0.918%.

As to `CCCn1ncc(CN2C[C@@H]3CCCN3C[C@@H]2Cc2ccccc2)c1C`, the cytotoxicity at 10 µM is -8.16%.

As to `O=S(=O)(c1cccs1)N1CCCCC1c1ccn[nH]1` (stereo unspecified), the cytotoxicity at 10 µM is -3%.

As to `COc1cccc(CN2CCC(c3nnc(-c4cnc(C)cn4)o3)C2)c1` (stereo unspecified), the cytotoxicity at 10 µM was -10.4%.

Take `Cc1ccc(C(=O)CC(SC2CCCCC2)C(=O)O)cc1` (stereo unspecified): the cytotoxicity at 10 µM was found to be 7.53%.

For the compound `Cc1cc(CN2CCCN(c3ccc(C#N)cc3)CC2)no1`, the cytotoxicity at 10 µM came out at 2.07%.

Consider `c1nc2c(c(N3CCCC(Cn4cncn4)C3)n1)CCC2` (stereo unspecified), for which the cytotoxicity at 10 µM came to 52.4%.

As for `COCC(NC(=O)NCc1ccc(C)c(F)c1)c1ccco1` (stereo unspecified), the cytotoxicity at 10 µM turned out to be 4.96%.

On to `NC(=O)C(CNC(=O)Cc1ccc(F)cc1)Cc1ccc(F)cc1` (stereo unspecified), for which the cytotoxicity at 10 µM came out at 3.02%.

`CCn1c(C)nnc1SCCn1cc(-c2nccs2)nn1`: the cytotoxicity at 10 µM is 2.91%.

With `Cc1cc(C(=O)N(Cc2c(C)nn(C)c2C)C(C)C)nc(C)n1`, the cytotoxicity at 10 µM was -9.85%.

As to `OC[C@H]1CN(C2Cc3ccccc3C2)C[C@H]1CN1CCC(O)CC1`, the cytotoxicity at 10 µM came to 0.0255%.

`CCc1ncc(C(=O)N(CC)CCOC)cn1`: the cytotoxicity at 10 µM is 2.24%.

Regarding `CCNC(=O)[C@@H]1C[C@H](NC(=O)c2cc(=O)[nH]c3ccc(C)cc23)CN1C`, the cytotoxicity at 10 µM was determined as 7.44%.

With `N#Cc1ccccc1CC1CCCS(=O)(=O)C1` (stereo unspecified), the cytotoxicity at 10 µM was -3.11%.

In the case of `CC(=O)N1CC2(CCN(c3nccc4ccccc34)CC2)CC1C(=O)O` (stereo unspecified), the cytotoxicity at 10 µM came to 4.65%.

Take `Cc1cc(N[C@@H](CO)c2ccccc2)n2nc(C)c(C)c2n1`: the cytotoxicity at 10 µM was -0.054%.

Take `CCc1c(O)nc(SC(C)CC)n(-c2ccccc2)c1=O` (stereo unspecified): the cytotoxicity at 10 µM was 4.22%.

In the case of `Cn1ncc2c(NCCn3cccc3)nc(C3CCCC3)nc21`, the cytotoxicity at 10 µM was determined as 3.07%.

With `COc1ncc(-c2cc(-c3ccn(C)c3)nc(N)c2C#N)cn1`, the cytotoxicity at 10 µM amounted to 0.471%.

`CC(C)c1cc(=O)[nH]c(-c2ccccc2CN2CCC(C)(C)C2)n1`: the cytotoxicity at 10 µM was -42%.

For the compound `CCOCCN1CCN([C@@H]2c3ccccc3C3(CCNCC3)[C@H]2O)CC1`, the cytotoxicity at 10 µM is -0.777%.

As to `Cc1cccc2cc(CN3CCC(N4CCCC4)CC3)c(=O)[nH]c12`, the cytotoxicity at 10 µM is -3.45%.

For `Cc1cc2c(=O)n(CCSc3ncn[nH]3)cnc2s1`, the cytotoxicity at 10 µM stood at 8.87%.

Regarding `Cc1cnccc1N1CCCN(Cc2ccc(-c3cc[nH]n3)o2)CC1`, the cytotoxicity at 10 µM is -5.13%.

On to `CN1CC2(CCNCC2)CC1C(=O)NCCCNc1cccnc1` (stereo unspecified), for which the cytotoxicity at 10 µM turned out to be 6.24%.

`c1ccc(OCCCn2ccnc2-c2cn(C3CCNCC3)nn2)cc1`: the cytotoxicity at 10 µM was -18.1%.

On to `O=C(NCc1cn2c(n1)SCC2)c1ccc(CN2CCCCC2)cc1`, for which the cytotoxicity at 10 µM was -1.08%.

For the compound `Cc1cc(NCC2CCCO2)cc(=O)n1C` (stereo unspecified), the cytotoxicity at 10 µM was -8.19%.

For the compound `O=C1NC(=O)c2c3c(nc(O)c21)CCCC3`, the cytotoxicity at 10 µM was -4.69%.

In the case of `Cc1nc(CN2CCCC(NCc3nc4ccccc4s3)C2)no1` (stereo unspecified), the cytotoxicity at 10 µM was -0.84%.

As to `CC(C)c1noc(CN2CCCC2c2noc(C(C)C)n2)n1` (stereo unspecified), the cytotoxicity at 10 µM was -5.89%.

For the compound `CCN(Cc1nc2c(cnn2C)c(=O)[nH]1)Cc1ccco1`, the cytotoxicity at 10 µM is -2.8%.

Regarding `CNC(=O)CCNC(=O)CCc1c(C)nc2cc(O)nn2c1C`, the cytotoxicity at 10 µM was -2.7%.

Regarding `CC(=O)N1CCCC1C(=O)NCCOc1ccc(C(C)C)cc1` (stereo unspecified), the cytotoxicity at 10 µM was -5.26%.

As for `O=C(c1ccc(N2CCCC2)nn1)N1CCCC(n2ccnc2)C1` (stereo unspecified), the cytotoxicity at 10 µM was -16.2%.

Take `CC1CN(CC(=O)NC2CCOCC2)CCN1Cc1nccn1C` (stereo unspecified): the cytotoxicity at 10 µM was -6.57%.

For `c1cncc(-c2noc(CNC3CCc4ncnn4C3)n2)c1` (stereo unspecified), the cytotoxicity at 10 µM was -5.57%.

`CC(=O)c1cccc(NC(=O)CCn2nc(-c3cccs3)oc2=O)c1`: the cytotoxicity at 10 µM was -4.47%.

As to `N#Cc1ccc(S(=O)(=O)NC(=O)COc2ccc3c(c2)CCC3)cc1`, the cytotoxicity at 10 µM is -9.36%.

In the case of `N#Cc1cn(C2CC2)c(=O)n(CC(O)c2ccccc2C(F)(F)F)c1=O` (stereo unspecified), the cytotoxicity at 10 µM was -4.22%.

`CC(NC(=O)c1ccsc1)c1ccc2c(c1)NC(=O)CO2` (stereo unspecified): the cytotoxicity at 10 µM was -11.7%.

For the compound `Cc1nn(C)c(Cl)c1C1CCCN1CC(=O)NCc1ccco1` (stereo unspecified), the cytotoxicity at 10 µM worked out at 1.48%.

As to `CC(C)CN(CCc1ccccc1)Cc1nc2c(cnn2C)c(=O)[nH]1`, the cytotoxicity at 10 µM was -6.94%.

`O=C(c1ccc(O)nc1)N1CCC(Nc2cccnn2)CC1`: the cytotoxicity at 10 µM was -8.83%.

`CS(=O)(=O)NC1CCCN(C(=O)NCc2cccc(F)c2)C1` (stereo unspecified): the cytotoxicity at 10 µM was -18.8%.

For `Cc1nc(CN(C)C2CCN(Cc3cccc4c3OCCO4)C2)no1` (stereo unspecified), the cytotoxicity at 10 µM is -13.9%.

As to `CCc1nccn1C1CCCN(C(=O)c2ccc3[nH]nnc3c2)C1` (stereo unspecified), the cytotoxicity at 10 µM turned out to be 7.15%.

Turning to `CC1CCCN(CCNC(=O)c2ccn(-c3ccccc3)n2)C1` (stereo unspecified), the cytotoxicity at 10 µM was -3.81%.

As for `O=c1oc(-c2ccc(F)cc2)nn1CN1CCN(C2CCCC2)CC1`, the cytotoxicity at 10 µM was -1.78%.

In the case of `Cc1cnn(C2CN(Cc3nc(C(C)(C)C)no3)C2)c1`, the cytotoxicity at 10 µM was -7.28%.

Consider `Cn1ncc2c(=O)[nH]c(CN(Cc3cccc(F)c3)C3CC3)nc21`, for which the cytotoxicity at 10 µM was -13.1%.

As to `CC(C)n1ccnc1CN1CCCN(C(=O)c2cc(Cl)c[nH]2)CC1`, the cytotoxicity at 10 µM was -3.79%.

As to `Cc1nc(CN2CCCC(NCCc3ccccc3Cl)C2)no1` (stereo unspecified), the cytotoxicity at 10 µM is -11.8%.

As to `O[C@@]1(c2ccccn2)CC[C@H]2CN(Cc3ccccn3)C[C@H]21`, the cytotoxicity at 10 µM is -4.97%.

With `Cn1ccnc1CN1CCCC(Cc2ccnc3ccncc23)CC1` (stereo unspecified), the cytotoxicity at 10 µM is -0.751%.

`Cc1cc(NCCO)nc(N2CCC(Cc3ccccc3)CC2)c1C#N`: the cytotoxicity at 10 µM worked out at 4.35%.

For `Fc1cnc(N2CCCC3(COCCN(c4nccs4)C3)C2)nc1` (stereo unspecified), the cytotoxicity at 10 µM is 1.43%.
